The full list was thinned out, with hits kept by preference.
N-glyco inh: blocks N-linked glycosylation in D54 reporter cells; D54 ERlucT glycosylation luciferase reporter, 24 h; percent of 100 nM tunicamycin response; reporter increase, % at 12.5 µM; 360,000 tested, 0.23% active; AID 588692;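 active means mean luciferase reporter signal, scaled so untreated is 0 and the glycosylation-blocking control 100, at or above a set limit in every replicate; inconclusive means mean reaches the limit but not every replicate does; inactive means mean below the limit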;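 further: luciferase carries N-glycosylation sites so blocking glycosylation raises the light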
T cell HTS: modulates CD8 T cell binding to vesicles. 2C CD8+ T cell-vesicle binding, flow cytometry; stronger effect = lower value. response (vesicle binding), % at 7 µM. AID 2052. 330,000 tested, 0.068% active;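 active means response, share of CD8 T cells binding vesicles, and their 90th percentile fluorescence all below set limits, cut at about 80% in these data, passing the limit was not always enough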;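 further: values below 100% mean blocked vesicle binding to the CD8+ T cells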
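Material: 2C TCR transgenic mouse naive CD8+ T cells, MACS-purified. Also added: QL9-charged Drosophila Ld/ICAM-1/B7-1 vesicles. Timing: binding 1.5 h at 37 °C. Measured by: high-throughput flow cytometry with anti-B7-1 and anti-CD8 staining. Read-out: percent CD8+ FL2 mean versus row control. Controls: Unloaded micro-vesicles (low), QL9 vesicles with 0.7% DMSO (high).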
ALR H2O2 inh: inhibitors of human sulfhydryl oxidase ALR; P55789; purified ALR, DTT oxidation, H2O2 HRP-luminol luminescence; inhibition, % (no concentration beside the values); 290,000 tested, 3.8% active; AID 485317;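 active means mean replicate inhibition above about 79%, with every replicate also reaching it, limit read from the data; inconclusive means only one of the two criteria met; inactive means mean below limit and not every replicate reaching it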
Target sequence (P55789 whole entry, looked up): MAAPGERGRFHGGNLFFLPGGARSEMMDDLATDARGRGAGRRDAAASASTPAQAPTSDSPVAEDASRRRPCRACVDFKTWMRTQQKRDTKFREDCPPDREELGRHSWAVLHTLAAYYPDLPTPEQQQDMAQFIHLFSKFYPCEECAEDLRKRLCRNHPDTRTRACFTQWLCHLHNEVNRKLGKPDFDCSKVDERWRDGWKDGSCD
Of the large screens only hits and unclear results are named; the others gave an inactive call.

O=C(NCC1CCCCC1)c1ccccc1[N+](=O)[O-]	none
O=C(Nc1ccc(N2CCCC2)cc1)C(Cl)c1ccccc1 (stereo not given)	ALR H2O2 inh 98
COc1cc(Cl)nn(-c2ccccc2)c1=O	none
CCOc1ccc(/C=C/C(=O)c2ccccc2)cc1OC	N-glyco inh 26
COCc1cc(C)nc(OCC(=O)N/N=C/c2ccc(OC)c(O)c2)c1C#N	ALR H2O2 inh 98.9
CC(=O)Nc1nn(C)c2nc(C)cc(C)c12	none
C[C@H]1NS(=O)(=O)c2ccc(Br)cc2O[C@H]1c1ccccc1	none (no result: T cell HTS, ALR H2O2 inh)
CC1(C(=O)NS(=O)(=O)c2ccc(Cl)cc2)CCN1C(=O)C1CC1 (stereo not given)	none (no result: T cell HTS, ALR H2O2 inh)
O=C(NCc1ccccc1)N1CCOc2ccccc21	none
COc1ccc(CN2CC(C(=O)N3CC(C)CC(C)C3)CC2=O)cc1 (stereo not given)	none
CCN(CCCNC(=O)C1CCC(=O)N1Cc1ccc(F)cc1)c1cccc(C)c1 (stereo not given)	ALR H2O2 inh 99.3
O=C(c1ccccc1)c1ccc(-n2cnnc2)c([N+](=O)[O-])c1	none
CCOC(=O)C1CCN(C(=O)COC(=O)CNC(=O)c2sc3ccccc3c2Cl)CC1	none
CC1(C)CC(=O)C=C(c2cccc(Cl)c2O)C1	ALR H2O2 inh 96
COc1ccc(/C=N/NC(=O)CCSc2nc3ccccc3s2)cc1	none
CCN(CC(=O)NCc1cccs1)C(=O)CCOc1ccccc1	none
COc1cccc(C=Nc2cc(C(C)C)c(O)cc2C)c1O	none (no result: T cell HTS, ALR H2O2 inh)
COc1ccc(C2CC(c3ccccc3OC(=O)/C=C/c3ccccc3)=NN2C(C)=O)cc1 (stereo not given)	none
Cc1ccc(CN2C(=O)S/C(=C\c3ccccc3OCC(=O)O)C2=O)cc1	ALR H2O2 inh 97.0
O=C(CSc1nc2c(sc3ccccc32)c(=O)n1CCCN1CCCC1)NCc1ccco1	ALR H2O2 inh 98
CCC(C)c1ccc(S(=O)(=O)N2CCN(C(=O)c3ccc(Cl)c(S(=O)(=O)N4CCOCC4)c3)CC2)cc1 (stereo not given)	none (no result: T cell HTS, ALR H2O2 inh)
O=C(NCCN1CCOCC1)c1cc(Cl)ccc1[N+](=O)[O-]	none (no result: N-glyco inh)
O=C(Nc1ccc(Cl)cc1)C1CCCN(S(=O)(=O)c2cnc[nH]2)C1 (stereo not given)	ALR H2O2 inh 96
COc1cccc(NC(=O)CSc2nn3c(=O)c(C)nnc3s2)c1	ALR H2O2 inh 99
COc1ccc(C(=O)N/N=C(/C)c2ccc(N3CCCCC3)cc2)cc1	ALR H2O2 inh 92
COc1ccc(NC(=O)C2CCCCN2N)cc1OC (stereo not given)	none
CCOC1=CC(=O)OC(c2ccccc2)C1 (stereo not given)	none (no result: T cell HTS, ALR H2O2 inh)
Nc1nc(CN2CCN(c3cccc(Cl)c3)CC2)nc(N2CCCc3ccccc32)n1	none
O=C(NC(=S)NCc1ccccc1)c1cccs1	none
CC(C)(C)OC(=O)N1CCN(C(=O)c2[nH]cnc2C(=O)Nc2nccs2)CC1	none
C=CCn1c(SCC(=O)Nc2ccccc2C)nc2sc(C)c(C)c2c1=O	none
O=C1NC(=O)/C(=C\c2ccsc2)N1	none
O=C(NNc1ccc(-c2csnn2)cc1)c1ccccc1C(F)(F)F	ALR H2O2 inh 98
CCCn1c(SCC(=O)Nc2cc(Cl)ccc2OC)nc(O)cc1=O	ALR H2O2 inh 97.9
CN1C(=O)C(N=Nc2ccc([N+](=O)[O-])cc2)SC1=S (stereo not given)	none (no result: T cell HTS, ALR H2O2 inh)
c1ccc(Nc2nc(-c3cccs3)cs2)nc1	none
CCCOc1ccc(NC(=O)CC2C(=O)Nc3ccccc3N2CC(=O)N2CCCC2)cc1 (stereo not given)	none
Cc1cc(C)n(C(=O)Cn2nc(C)c(Cl)c2C)n1	none
CN(CC(=O)NCc1cccs1)CC(=O)Nc1ccccc1Cl	none (no result: T cell HTS, ALR H2O2 inh)
NCCCCCc1nnc(SCC(=O)Nc2cccc(Cl)c2)o1	ALR H2O2 inh 92
C#CCOCCOCCOCCNc1nc(N2CCN(C(=O)[C@H](CCCCN)n3cc(C(N)CO)nn3)CC2)nc(N2CCN(C(=O)[C@H](CCCCN)n3cc(C(N)COC(=O)C(F)(F)F)nn3)CC2)n1 (stereo not given in full)	none (no result: N-glyco inh)
Cc1ccc(C(=O)CCNc2ccccc2)o1	ALR H2O2 inh 97
CC(=O)Nc1ccc(S(=O)(=O)NC(C)C(=O)NCCc2ccc(F)cc2)cc1 (stereo not given)	ALR H2O2 inh 98
CCN(C(=O)COC(=O)CCOc1ccc(C(C)(C)C)cc1)c1c(N)n(Cc2ccccc2)c(=O)[nH]c1=O	none (no result: T cell HTS, ALR H2O2 inh)
COc1cccc(N2CCN(Cc3ccco3)CC2)c1	ALR H2O2 inh 87
OCc1ccc2c(c1)c(-c1ccc3c(c1)OCCO3)c(-c1ccccc1)n2-c1ccccc1	none
Cc1cccc(C(=O)Nc2ccc(S(=O)(=O)Nc3nc(C)cc(C)n3)cc2)c1	none
O=C(NCCc1ccc(Cl)cc1)c1cccc(NC2=NC3CS(=O)(=O)CC3S2)c1 (stereo not given)	none
COCCNc1nc(Nc2ccc(Cl)cc2F)c2sccc2n1	none (no result: T cell HTS, ALR H2O2 inh)
CCOC(=O)C1(Cc2cccc(Cl)c2)CCCN(C(=O)c2cc(CC)on2)C1 (stereo not given)	none
O=C(O)CCCCCn1c(SCc2cc(=O)n3cc(Cl)ccc3n2)nc2ccsc2c1=O	none
C(=C\c1nc2ccccc2[nH]1)/c1ccccc1	ALR H2O2 inh 98
COC(=O)C1CSC(C(=O)OC)N1C(=O)CN1CCN(c2ccccc2)CC1 (stereo not given)	ALR H2O2 inh 91
CC(=NO)C1(C)CC=CCC1CO (stereo not given)	none (no result: T cell HTS, ALR H2O2 inh)
CC1(C)CC(=O)C(C(C2=C(O)CC(C)(C)CC2=O)c2ccc([N+](=O)[O-])cc2)C(=O)C1 (stereo not given)	none
Cc1cc(NC(=O)Nc2cccc(Cl)c2)no1	none (no result: T cell HTS, ALR H2O2 inh)
COC(=O)C(O)(CC(=O)Nc1cc(Cl)ccc1Cl)C(F)(F)F (stereo not given)	none
O=C1NC(=S)NC(=O)C1Nc1ccc(Cl)cc1	none (no result: T cell HTS, ALR H2O2 inh)
COc1ccc(-c2nsc(SCC(=O)NCC3CCCO3)n2)cc1 (stereo not given)	ALR H2O2 inh 94.8
Cc1ccc(Cl)cc1NC(=O)COC(=O)c1ccc(COc2ccc3c(C)cc(=O)oc3c2)cc1	none (no result: N-glyco inh)
Cc1cc(-c2ccccc2)nc(N/N=C/c2ccc(O)cc2O)n1	none
CNC(=O)Cn1nc(-c2ccc(Cl)cc2)c2ccccc2c1=O	none
Cc1oc(-c2ccc(Cl)cc2)nc1CN1CCCC(C(=O)NC2CC2)C1 (stereo not given)	none
CC(NC(=S)Nc1ccccc1C(F)(F)F)C1CC2CCC1C2 (stereo not given)	none (no result: ALR H2O2 inh)
CCN(CC)C(=O)c1csc(Nc2ccc(C)cc2)n1	ALR H2O2 inh 87
CC1(C)Cc2c(sc(NC(=S)NC(=O)c3ccccc3)c2C(=O)O)CO1	ALR H2O2 inh 99
COCCn1c(SCC(=O)N2CCCC2=O)nnc1-c1ccncc1	none (no result: T cell HTS, ALR H2O2 inh)
O=C(NCCCn1ccnc1)/C(=C\c1cccs1)NC(=O)c1cccs1	none
CC(=O)Oc1ccccc1C(=O)Nc1ccccc1C(=O)N1CCCC1	none
CC(CCN1CCC(CN2C(=O)C(=O)NC[C@@H]2Cc2ccccc2)CC1)c1ccccc1 (stereo not given in full)	none (no result: T cell HTS, ALR H2O2 inh)
